Experiments:
[1] = test system: Mus musculus; assay: Urinary Metabolic (acetaminophen-3-mecapturate) profile in the mouse 24 hr after dose of 3 mmol/kg of the compound; format: ADME, organism-based, Urine; settings: in vivo
[2] = test system: Mus musculus; assay: Time course of Distribution of Radioactivity in Mice blood after 3 mmol/kg dose of the Compound after 1 h; format: ADME, organism-based; settings: in vivo
Method in brief: (§1)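 Groups of 12 mice given [acetyl-14C]-labelled drug ip, 3 mmol/kg (0.45 mCi/mmol), housed individually with urine/feces separation. Four killed at each of 1, 3 and 24 h by exsanguination. Tissues (~100 mg) digested in Soluene 350; blood digested and peroxide-bleached; feces freeze-dried, rehydrated, digested and bleached. Scintillation counting; nmol equiv/mg tissue or per mL blood/urine, means ± SE (N = 4).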

[3] = test system: Mus musculus; assay: Urinary Metabolic (3-methoxyacetaminophen) profile in the mouse 24 hr after dose of 3 mmol/kg of the compound; format: ADME, organism-based, Urine; settings: in vivo
[4] = test system: Mus musculus; assay: Time course of Distribution of Radioactivity in Mice brain after 3 mmol/kg dose of the Compound after 24 h; format: ADME, organism-based; settings: in vivo; method in brief: as §1
[5] = test system: Mus musculus; assay: Time course of Distribution of Radioactivity in Mice Liver after 3 mmol/kg dose of the Compound after 3 h; format: ADME, organism-based; settings: in vivo; method in brief: as §1
[6] = test system: Mus musculus; assay: Time course of Distribution of Radioactivity in Mice lungs/heart after 3 mmol/kg dose of the Compound after 1 h; format: ADME, organism-based, Lung; settings: in vivo; method in brief: as §1
[7] = test system: Mus musculus; assay: Time course of Distribution of Radioactivity in Mice intestine after 3 mmol/kg dose of the Compound after 1 h; format: ADME, organism-based; settings: in vivo; method in brief: as §1
[8] = test system: Mus musculus; assay: Urinary Metabolic (Acetaminophen) profile in the mouse 24 h after dose of 3 mmol/kg of the compound; format: ADME, organism-based, Urine; settings: in vivo
[9] = test system: Mus musculus; assay: Time course of Distribution of Radioactivity in Mice kidney after 3 mmol/kg dose of the Compound after 1 h; format: ADME, organism-based; settings: in vivo; method in brief: as §1
[10] = test system: Mus musculus; assay: Time course of Distribution of Radioactivity in Mice intestine after 3 mmol/kg dose of the Compound after 24 h; format: ADME, organism-based; settings: in vivo; method in brief: as §1
[11] = test system: Mus musculus; assay: Hepatotoxicity in Swiss-Webster Mice Caused by compound at 400 mg/kg (i.p.) dose; 8/10; format: functional; settings: route intraperitoneal
Method in brief: (§2)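 Male Swiss-Webster mice (20 g), groups of 10, were given a single ip dose of drug in saline with no pretreatment. Survivors were decapitated at 24 h and counted. Plasma ALT was measured, and liver sections (formalin-fixed, paraffin, H&E) were scored for necrosis severity in survivors. Values are means ± SE.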

[12] = test system: Mus musculus; assay: Time course of Distribution of Radioactivity in Mice blood after 3 mmol/kg dose of the Compound after 24 h; format: ADME, organism-based; settings: in vivo; method in brief: as §1
[13] = test system: Mus musculus; assay: (§3) Hepatotoxicity in Swiss-Webster Mice Caused by compound at 750 mg/kg (i.p.) dose; format: functional, organism-based; parameters: dose 750 mg/kg; method in brief: as §2
[14] = test system: Mus musculus; assay: Urinary Metabolic (3-(methylthio)acetaminophen) profile in the mouse 24 h after dose of 3 mmol/kg of the compound; format: ADME, organism-based, Urine; settings: in vivo
[15] = test system: Mus musculus; assay: Time course of Distribution of Radioactivity in Mice Urine after 3 mmol/kg dose of the Compound after 3 h; format: ADME, organism-based; settings: in vivo; method in brief: as §1
[16] = test system: Mus musculus; assay: Time course of Distribution of Radioactivity in Mice brain after 3 mmol/kg dose of the Compound after 3 h; format: ADME, organism-based; settings: in vivo; method in brief: as §1
[17] = test system: Mus musculus; assay: Time course of Distribution of Radioactivity in Mice lungs/heart after 3 mmol/kg dose of the Compound after 3 h; format: ADME, organism-based, Lung; settings: in vivo; method in brief: as §1
[18] = test system: Mus musculus; assay: Time course of Distribution of Radioactivity in Mice stomach after 3 mmol/kg dose of the Compound after 24 h; format: ADME, organism-based; settings: in vivo; method in brief: as §1
[19] = test system: Mus musculus; assay: Time course of Distribution of Radioactivity in Mice feces after 3 mmol/kg dose of the Compound after 24 h; format: ADME, organism-based; settings: in vivo; method in brief: as §1
[20] = test system: Mus musculus; assay: Time course of Distribution of Radioactivity in Mice intestine after 3 mmol/kg dose of the Compound after 3 h; format: ADME, organism-based; settings: in vivo; method in brief: as §1
[21] = test system: Mus musculus; assay: Time course of Distribution of Radioactivity in Mice lungs/heart after 3 mmol/kg dose of the Compound after 24 h; format: ADME, organism-based, Lung; settings: in vivo; method in brief: as §1
[22] = test system: Mus musculus; assay: Time course of Distribution of Radioactivity in Mice Liver after 3 mmol/kg dose of the Compound after 1 h; format: ADME, organism-based; settings: in vivo; method in brief: as §1
[23] = test system: Mus musculus; assay: Urinary Metabolic (3-hydroxyacetaminophen) profile in the mouse 24 h after dose of 3 mmol/kg of the compound; format: ADME, organism-based, Urine; settings: in vivo
[24] = test system: Mus musculus; assay: Time course of Distribution of Radioactivity in Mice Urine after 3 mmol/kg dose of the Compound after 24 h; format: ADME, organism-based; settings: in vivo; method in brief: as §1
[25] = test system: Mus musculus; assay: Time course of Distribution of Radioactivity in Mice kidney after 3 mmol/kg dose of the Compound after 24 h; format: ADME, organism-based; settings: in vivo; method in brief: as §1
[26] = test system: Mus musculus; assay: (§4) Hepatotoxicity in Swiss-Webster Mice Caused by compound at 400 mg/kg (i.p.) dose; format: functional; settings: route intraperitoneal; method in brief: as §2
[27] = test system: Mus musculus; assay: Hepatotoxicity in Swiss-Webster Mice Caused by compound at 750 mg/kg (i.p.) dose; 4/10; format: functional; settings: route intraperitoneal; method in brief: as §2
[28] = test system: Mus musculus; assay: Urinary Metabolic (3-cysteinnylacetaminophen) profile in the mouse 24 hr after dose of 3 mmol/kg of the compound; format: ADME, organism-based, Urine; settings: in vivo
[29] = test system: Mus musculus; assay: Time course of Distribution of Radioactivity in Mice stomach after 3 mmol/kg dose of the Compound after 3 h; format: ADME, organism-based; settings: in vivo; method in brief: as §1
[30] = test system: Mus musculus; assay: as §4; format: functional, organism-based; parameters: dose 400 mg/kg; method in brief: as §2
[31] = test system: Mus musculus; assay: Time course of Distribution of Radioactivity in Mice feces after 3 mmol/kg dose of the Compound after 1 hr; format: ADME, organism-based; settings: in vivo; method in brief: as §1
[32] = species: Mus musculus; assay: Analgesic activity determined in mice using the Bradykinin-induced Writhing test; format: functional
Method in brief: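 Male CD1 mice (15–20 g), test drug given orally 15 min before bradykinin ip (4 μg in 0.2 mL sterile water), then a second bradykinin injection (0.2 μg/0.1 mL) 15 min later. Writhing was scored over the next 10 min, with control groups of 10 mice. ED50 was derived by log-probit analysis from at least five doses, with 95% limits.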

[33] = test system: Mus musculus; assay: Time course of Distribution of Radioactivity in Mice feces after 3 mmol/kg dose of the Compound after 3 h; format: ADME, organism-based; settings: in vivo; method in brief: as §1
[34] = test system: Mus musculus; assay: Time course of Distribution of Radioactivity in Mice kidney after 3 mmol/kg dose of the Compound after 3 h; format: ADME, organism-based; settings: in vivo; method in brief: as §1
[35] = test system: Mus musculus; assay: Time course of Distribution of Radioactivity in Mice spleen after 3 mmol/kg dose of the Compound after 1 h; format: ADME, organism-based; settings: in vivo; method in brief: as §1
[36] = test system: Mus musculus; assay: Time course of Distribution of Radioactivity in Mice spleen after 3 mmol/kg dose of the Compound after 3 h; format: ADME, organism-based; settings: in vivo; method in brief: as §1
[37] = test system: Mus musculus; assay: Time course of Distribution of Radioactivity in Mice brain after 3 mmol/kg dose of the Compound after 1 h; format: ADME, organism-based; settings: in vivo; method in brief: as §1
[38] = test system: Mus musculus; assay: Time course of Distribution of Radioactivity in Mice Liver after 3 mmol/kg dose of the Compound after 24 h; format: ADME, organism-based; settings: in vivo; method in brief: as §1
[39] = test system: Mus musculus; assay: Time course of Distribution of Radioactivity in Mice Urine after 3 mmol/kg dose of the Compound after 1 h; format: ADME, organism-based; settings: in vivo; method in brief: as §1
[40] = test system: Mus musculus; assay: Time course of Distribution of Radioactivity in Mice spleen after 3 mmol/kg dose of the Compound after 24 h; format: ADME, organism-based; settings: in vivo; method in brief: as §1
[41] = test system: Mus musculus; assay: as §3; format: functional; settings: route intraperitoneal; method in brief: as §2
[42] = test system: Mus musculus; assay: Time course of Distribution of Radioactivity in Mice stomach after 3 mmol/kg dose of the Compound after 1 h; format: ADME, organism-based; settings: in vivo; method in brief: as §1
[43] = test system: Mus musculus; assay: Time course of Distribution of Radioactivity in Mice blood after 3 mmol/kg dose of the Compound after 3 h; format: ADME, organism-based; settings: in vivo; method in brief: as §1

Compound: CC(=O)Nc1ccc(O)cc1 [ACETAMINOPHEN]
- Administered dose [1]: 2%
- Radioactivity [2]: 1605 nM equiv (ml of blood)-1
- Administered dose [3]: 1.1%
- Radioactivity [4]: 0.05 nM equiv (mg of tissue)-1
- Radioactivity [5]: 0.73 nM equiv (mg of tissue)-1
- Radioactivity [6]: 1.13 nM equiv (mg of tissue)-1
- Radioactivity [7]: 2.19 nM equiv (mg of tissue)-1
- Administered dose [8]: 68.8%
- Radioactivity [9]: 2.45 nM equiv (mg of tissue)-1
- Radioactivity [10]: 0.92 nM equiv (mg of tissue)-1
- Survivors at 24 h [11]: 8
- Radioactivity [12]: 19.2 nM equiv (ml of blood)-1
- Plasma ALT at 24 h [13]: 4030 mU ml-1
- Administered dose [14]: 2.3%
- Radioactivity [15]: 3880 nM equiv (ml of urine)-1
- Radioactivity [16]: 0.24 nM equiv (mg of tissue)-1
- Radioactivity [17]: 0.2 nM equiv (mg of tissue)-1
- Radioactivity [18]: 0.15 nM equiv (mg of tissue)-1
- Radioactivity [19]: 15.3 nM equiv mg-1
- Radioactivity [20]: 1.08 nM equiv (mg of tissue)-1
- Radioactivity [21]: 0.11 nM equiv (mg of tissue)-1
- Radioactivity [22]: 2.89 nM equiv (mg of tissue)-1
- Administered dose [23]: 0.4%
- Radioactivity [24]: 6005 nM equiv (ml of urine)-1
- Radioactivity [25]: 0.21 nM equiv (mg of tissue)-1
- Hepatic necrosis in survivors [26]: 1.13
- Survivors at 24 h [27]: 4
- Administered dose [28]: 18.5%
- Radioactivity [29]: 0.71 nM equiv (mg of tissue)-1
- Plasma ALT at 24 h [30]: 1550 mU ml-1
- Radioactivity [31]: 0.09 nM equiv mg-1
- ED50 [32]: 84.3 mg/kg
- Radioactivity [33]: 1.52 nM equiv mg-1
- Radioactivity [34]: 1.19 nM equiv (mg of tissue)-1
- Radioactivity [35]: 1.55 nM equiv (mg of tissue)-1
- Radioactivity [36]: 0.29 nM equiv (mg of tissue)-1
- Radioactivity [37]: 1.22 nM equiv (mg of tissue)-1
- Radioactivity [38]: 0.58 nM equiv (mg of tissue)-1
- Radioactivity [39]: 12.4 nM equiv (ml of urine)-1
- Radioactivity [40]: 0.04 nM equiv (mg of tissue)-1
- Hepatic necrosis in survivors [41]: 3.25
- Radioactivity [42]: 1.13 nM equiv (mg of tissue)-1
- Radioactivity [43]: 544 nM equiv (ml of blood)-1

Source: ChEMBL document CHEMBL1123436, “Comparative toxicities and analgesic activities of three monomethylated analogues of acetaminophen” (J Med Chem, 1986)
